Activity calls are given as the source filed them. The rule behind the calls is not given here.
Key:
Type in all cases: cell-based
[1] = tested on: Cellular tumor antigen p53 (Homo sapiens), P04637 [Y220C]; assay: Activation of p53 Y220C mutant in human NUGC3 cells assessed as change in CDKN2A mRNA level at 60 uM after 18 hrs by RT-PCR method relative to control
Outline: (§1)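 p53 signalling qPCR array covering 84 genes. Cells were exposed for 18 h, with 0.5% DMSO in both compound and control samples. Total RNA was extracted and purified. Fold-changes were calculated by ΔΔCt using β2-microglobulin (B2M) as the housekeeping gene. Two independent biological replicates were run per cell line.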

[2] = tested on: Cellular tumor antigen p53 (Homo sapiens), P04637 [Y220C]; assay: Activation of p53 Y220C mutant in human NUGC3 cells assessed as change in EI24 mRNA level at 60 uM after 18 hrs by RT-PCR method relative to control; outline: as §1
[3] = tested on: Cellular tumor antigen p53 (Homo sapiens), P04637 [Y220C]; assay: Activation of p53 Y220C mutant in human NUGC3 cells assessed as change in ESR1 mRNA level at 60 uM after 18 hrs by RT-PCR method relative to control; outline: as §1
[4] = tested on: Cellular tumor antigen p53 (Homo sapiens), P04637 [Y220C]; assay: Activation of p53 Y220C mutant in human NUGC3 cells assessed as change in TNF mRNA level at 60 uM after 18 hrs by RT-PCR method relative to control
Outline: (§2)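 p53 signalling qPCR array covering 84 p53 pathway genes. Cells were exposed for 18 h, and compound and control wells both held 0.5% DMSO. Total RNA was extracted and purified. Fold-changes were calculated by the ΔΔCt method against the untreated sample, with β2-microglobulin (B2M) as the housekeeping gene. Each cell line was run in two independent biological replicates.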

[5] = tested on: Cellular tumor antigen p53 (Homo sapiens), P04637 [Y220C]; assay: Activation of p53 Y220C mutant in human NUGC3 cells assessed as change in E2F1 mRNA level at 60 uM after 18 hrs by RT-PCR method relative to control; outline: as §1
[6] = tested on: Cellular tumor antigen p53 (Homo sapiens), P04637 [Y220C]; assay: Activation of p53 Y220C mutant in human NUGC3 cells assessed as change in E2F3 mRNA level at 60 uM after 18 hrs by RT-PCR method relative to control; outline: as §1
[7] = tested on: Cellular tumor antigen p53 (Homo sapiens), P04637 [Y220C]; assay: Activation of p53 Y220C mutant in human NUGC3 cells assessed as change in GML mRNA level at 60 uM after 18 hrs by RT-PCR method relative to control; outline: as §1
[8] = tested on: Cellular tumor antigen p53 (Homo sapiens), P04637 [Y220C]; assay: Activation of p53 Y220C mutant in human NUGC3 cells assessed as change in RPRM mRNA level at 60 uM after 18 hrs by RT-PCR method relative to control; outline: as §2
[9] = tested on: Cellular tumor antigen p53 (Homo sapiens), P04637 [Y220C]; assay: Activation of p53 Y220C mutant in human NUGC3 cells assessed as change in S1AH1 mRNA level at 60 uM after 18 hrs by RT-PCR method relative to control; outline: as §2
[10] = tested on: Cellular tumor antigen p53 (Homo sapiens), P04637 [Y220C]; assay: Activation of p53 Y220C mutant in human NUGC3 cells assessed as change in NFKB1 mRNA level at 60 uM after 18 hrs by RT-PCR method relative to control; outline: as §2
[11] = tested on: Cellular tumor antigen p53 (Homo sapiens), P04637 [Y220C]; assay: Activation of p53 Y220C mutant in human NUGC3 cells assessed as change in BID mRNA level at 60 uM after 18 hrs by RT-PCR method relative to control; outline: as §1
[12] = tested on: Cellular tumor antigen p53 (Homo sapiens), P04637 [Y220C]; assay: Activation of p53 Y220C mutant in human NUGC3 cells assessed as change in MCL1 mRNA level at 60 uM after 18 hrs by RT-PCR method relative to control; outline: as §2
[13] = tested on: Cellular tumor antigen p53 (Homo sapiens), P04637 [Y220C]; assay: Activation of p53 Y220C mutant in human NUGC3 cells assessed as change in TP63 mRNA level at 60 uM after 18 hrs by RT-PCR method relative to control; outline: as §2
[14] = tested on: Cellular tumor antigen p53 (Homo sapiens), P04637 [Y220C]; assay: Activation of p53 Y220C mutant in human NUGC3 cells assessed as change in CCNH mRNA level at 60 uM after 18 hrs by RT-PCR method relative to control; outline: as §1
[15] = tested on: Cellular tumor antigen p53 (Homo sapiens), P04637 [Y220C]; assay: Activation of p53 Y220C mutant in human NUGC3 cells assessed as change in PRC1 mRNA level at 60 uM after 18 hrs by RT-PCR method relative to control; outline: as §2
[16] = tested on: Cellular tumor antigen p53 (Homo sapiens), P04637 [Y220C]; assay: Activation of p53 Y220C mutant in human NUGC3 cells assessed as change in ADGRB1 mRNA level at 60 uM after 18 hrs by RT-PCR method relative to control; outline: as §1
[17] = target: T1, Cellular tumor antigen p53 (Homo sapiens, UniProt P04637); assay: Activation of p53 in human NUGC4 cells assessed as change in BRCA1 mRNA level at 60 uM after 18 hrs by RT-PCR method relative to control; conditions: read-out: FC
Outline: (§3)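 p53 signaling qPCR array of 84 p53-pathway genes. Cells were treated in 6-well plates for 18 h with 0.5% DMSO in compound and control samples. Total RNA was extracted and fold-changes were obtained by the ΔΔCt method against untreated control, with β2-microglobulin (B2M) as housekeeping gene. Two independent biological replicates per cell line.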

[18] = target: T1, Cellular tumor antigen p53; assay: Activation of p53 in human NUGC4 cells assessed as change in FAS mRNA level at 60 uM after 18 hrs by RT-PCR method relative to control; conditions: read-out: FC; outline: as §3
[19] = target: T1, Cellular tumor antigen p53; assay: Activation of p53 in human NUGC4 cells assessed as change in CDC25A mRNA level at 60 uM after 18 hrs by RT-PCR method relative to control; conditions: read-out: FC; outline: as §3
[20] = target: T1, Cellular tumor antigen p53; assay: Activation of p53 in human NUGC4 cells assessed as change in E2F1 mRNA level at 60 uM after 18 hrs by RT-PCR method relative to control; conditions: read-out: FC; outline: as §3
[21] = target: T1, Cellular tumor antigen p53; assay: Activation of p53 in human NUGC4 cells assessed as change in RB1 mRNA level at 60 uM after 18 hrs by RT-PCR method relative to control; conditions: read-out: FC
[22] = target: T1, Cellular tumor antigen p53; assay: Activation of p53 in human NUGC4 cells assessed as change in TP53BP2 mRNA level at 60 uM after 18 hrs by RT-PCR method relative to control; conditions: read-out: FC
[23] = target: T1, Cellular tumor antigen p53; assay: Activation of p53 in human NUGC4 cells assessed as change in SIRT1 mRNA level at 60 uM after 18 hrs by RT-PCR method relative to control; conditions: read-out: FC
[24] = target: T1, Cellular tumor antigen p53; assay: Activation of p53 in human NUGC4 cells assessed as change in FADD mRNA level at 60 uM after 18 hrs by RT-PCR method relative to control; conditions: read-out: FC; outline: as §3
[25] = target: T1, Cellular tumor antigen p53; assay: Activation of p53 in human NUGC4 cells assessed as change in CCNE1 mRNA level at 60 uM after 18 hrs by RT-PCR method relative to control; conditions: read-out: FC; outline: as §3
[26] = target: T1, Cellular tumor antigen p53; assay: Activation of p53 in human NUGC4 cells assessed as change in ADGRB1 mRNA level at 60 uM after 18 hrs by RT-PCR method relative to control; conditions: read-out: FC; outline: as §2
[27] = target: T1, Cellular tumor antigen p53; assay: Activation of p53 in human NUGC4 cells assessed as change in TP73 mRNA level at 60 uM after 18 hrs by RT-PCR method relative to control; conditions: read-out: FC
[28] = tested on: Cellular tumor antigen p53 (Homo sapiens), P04637 [Y220C]; assay: Activation of p53 Y220C mutant in human HuH7 cells assessed as increase in MDM2 mRNA level at 30 uM after 18 hrs by RT-PCR method
Outline: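 Real-time PCR. Cells were treated for 18 h, with 0.5% DMSO in both compound and control samples. Relative mRNA levels were quantified by the ΔΔCt method as fold-change against the untreated sample. Each sample was measured in triplicate, and data are given as mean ± SEM with an unpaired t-test.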

fold change (FC) [1]: 1.3
fold change (FC) [2]: 0.8
fold change (FC) [3]: 2.3
fold change (FC) [4]: 5.6
fold change (FC) [5]: 1
fold change (FC) [6]: 1.3
fold change (FC) [7]: 3.1
fold change (FC) [8]: 1.4
fold change (FC) [9]: 1.5
fold change (FC) [10]: 1.5
fold change (FC) [11]: 1.2
fold change (FC) [12]: 1.7
fold change (FC) [13]: 1.5
fold change (FC) [14]: 1.4
fold change (FC) [15]: 1.1
fold change (FC) [16]: 1.5
fold induction at 60 µM [17]: 0.7
fold induction at 60 µM [18]: 1
fold induction at 60 µM [19]: 0.4
fold induction at 60 µM [20]: 0.5
fold induction at 60 µM [21]: 0.8
fold induction at 60 µM [22]: 0.9
fold induction at 60 µM [23]: 0.9
fold induction at 60 µM [24]: 0.9
fold induction at 60 µM [25]: 0.5
fold induction at 60 µM [26]: 2.9
fold induction at 60 µM [27]: 0.4
Activity [28]: Active
SMILES: CCNC(=O)c1c(O)c(I)c(-n2cccc2)c2sc(N(CC)CC)nc12

From ChEMBL document CHEMBL4152234, “Aminobenzothiazole derivatives stabilize the thermolabile p53 cancer mutant Y220C and show anticancer activity in p53-Y220C cell lines” (Eur J Med Chem, 2018)
